This is an account of results in BindingDB's records for doi:10.1016/j.bmc.2018.07.042 (Human Biomolecular Research Institute, 2018).

For the first experiment, the target named is T1, Cellular tumor antigen p53 (Homo sapiens, UniProt P04637). As to the kind of experiment: Induction of p53 transcriptional activity (unknown origin) expressed in HEK293 cells coexpressing TK-driven Rluc after 20 to 22 hrs by luciferase reporter gene assay. An outline of the steps: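 Transient transfection of HEK-293 cells with a p53-Luc vector (13x p53-binding consensus response element) plus TK-driven Renilla luciferase for normalization. Protocol was as for the Wnt reporter, but final serum was 2.5%. Cells were treated or given DMSO for 20-22 h in triplicate. Firefly/Renilla signal relative to DMSO was fit by nonlinear regression for […].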
T1 sequence (P04637 whole entry): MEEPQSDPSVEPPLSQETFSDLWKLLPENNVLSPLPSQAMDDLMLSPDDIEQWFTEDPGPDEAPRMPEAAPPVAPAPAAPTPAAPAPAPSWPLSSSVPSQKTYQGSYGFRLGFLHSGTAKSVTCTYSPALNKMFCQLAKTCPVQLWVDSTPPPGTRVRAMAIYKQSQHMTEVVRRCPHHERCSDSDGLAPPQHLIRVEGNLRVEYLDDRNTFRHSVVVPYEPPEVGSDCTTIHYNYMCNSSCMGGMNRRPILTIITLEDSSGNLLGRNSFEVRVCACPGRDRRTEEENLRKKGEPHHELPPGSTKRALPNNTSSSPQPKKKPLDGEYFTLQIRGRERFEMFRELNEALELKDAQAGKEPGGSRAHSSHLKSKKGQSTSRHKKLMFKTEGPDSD
In general terms: In a reporter assay the amount or activity of a reporter protein is the signal.
Broadly, the EC50 is the concentration giving half of the maximal effect. For the molecule `O=S(=O)(c1ccc(-n2cncn2)cc1)N1CCCc2ccccc21`, the 50% effective concentration (EC50) is greater than 5000 nM.

In turn, `O=C1CCCN1c1ccc(S(=O)(=O)N2CCCc3ccccc32)cc1` yielded an EC50 of 12 nM.

The molecule `COc1ccc2c(c1)N(C)CCN2S(=O)(=O)c1ccc(N2CCCC2=O)cc1` showed an EC50 of 4 nM.

In the case of `CN1CCN(S(=O)(=O)c2ccc(N3CCCC3=O)cc2)c2ccccc21`, the half-maximal effective concentration (EC50) is 2 nM.

The molecule `Cc1ccc2c(c1)CCCN2S(=O)(=O)c1ccc(N2CCCC2=O)cc1` yielded an EC50 of 4 nM.

For `CC(C)(C)c1ccc2c(c1)CCCN2S(=O)(=O)c1ccc(N2CCCC2=O)cc1`, the EC50 is 152 nM.

`CN1CCN(S(=O)(=O)c2ccc(N3CCC=N3)cc2)c2ccccc21` registered an EC50 of 74 nM.

Turning to `CCCN(c1ccccc1)S(=O)(=O)c1ccc(N2CCCC2=O)cc1`, the EC50 was 158 nM.

On to `CN1CCN(S(=O)(=O)c2ccc(N3CCCC3)cc2)c2ccccc21`, for which the EC50 was 65 nM.

In turn, `COc1ccc2c(c1)CCCN2S(=O)(=O)c1ccc(N2CCCC2=O)cc1` showed a half-maximal effective concentration (EC50) of 9 nM.

The target in a further experiment is T1, Cellular tumor antigen p53. Put plainly: Activation of p53 in human MCF7 cell lysates assessed as increase in total p53 protein level by Western blot analysis. Background: Immunoblotting shows a protein as a band on a membrane.
As for `CN1CCN(S(=O)(=O)c2ccc(N3CCCC3=O)cc2)c2ccccc21`, the EC50 worked out at 18 nM.
